Bioassay records deposited in PubChem by several laboratories.
G6PDH counter-1: L. mesenteroides G6PDH inhibitors, counter-screen for G6PDH-coupled screening assays, biochemical, Leuconostoc mesenteroides enzyme. glucose-6-phosphate dehydrogenase [Leuconostoc mesenteroides]. Purified L. mesenteroides G6PDH, diaphorase/resazurin coupled fluorescence, 45 min. inhibition, % at 5 µM. 0.12% of 200,000 active. AID 1020, 2008; in the data active means inhibition above about 50%
Diaph inh CS: diaphorase inhibitors and chemical oxidizers, primary screen, counter-screen for diaphorase-coupled primary assays, biochemical, uHTS, resorufin fluorescence; 0.69% of 190,000 active; AID 1217, 2008; diaphorase resazurin-to-resorufin fluorescence, NADH, 16 min; bacterial (C. kluyveri) enzyme, not human; inhibition, % at 20 µM;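 active means primary screen inhibition at 20 µM above a set limit, cut at about 50% in these data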;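 further: plate controls were DMSO with full reaction for no effect and wells lacking NADH for full effect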
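System: Bacterial diaphorase enzyme (C. kluyveri) | Incubation: 16-min room-temperature incubation before reading | Benchmarks: No-NADH positive control and DMSO neutral control | Measured by: Resorufin fluorescence 544/590 nm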
HKDC1 inh: HKDC1 hexokinase inhibitors, primary screen, biochemical, fluorescence, uHTS | Q2TB90 | recombinant HKDC1, G6PDH/diaphorase resazurin coupled fluorescence | inhibition, % at 20 µM | 0.16% of 340,000 active;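 active means inhibition above about 35% when tested at 20 µM, limit read from the data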;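 further: plate controls were DMSO wells with enzyme for no effect and DMSO wells lacking enzyme for full effect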
Target sequence (Q2TB90 whole entry, looked up): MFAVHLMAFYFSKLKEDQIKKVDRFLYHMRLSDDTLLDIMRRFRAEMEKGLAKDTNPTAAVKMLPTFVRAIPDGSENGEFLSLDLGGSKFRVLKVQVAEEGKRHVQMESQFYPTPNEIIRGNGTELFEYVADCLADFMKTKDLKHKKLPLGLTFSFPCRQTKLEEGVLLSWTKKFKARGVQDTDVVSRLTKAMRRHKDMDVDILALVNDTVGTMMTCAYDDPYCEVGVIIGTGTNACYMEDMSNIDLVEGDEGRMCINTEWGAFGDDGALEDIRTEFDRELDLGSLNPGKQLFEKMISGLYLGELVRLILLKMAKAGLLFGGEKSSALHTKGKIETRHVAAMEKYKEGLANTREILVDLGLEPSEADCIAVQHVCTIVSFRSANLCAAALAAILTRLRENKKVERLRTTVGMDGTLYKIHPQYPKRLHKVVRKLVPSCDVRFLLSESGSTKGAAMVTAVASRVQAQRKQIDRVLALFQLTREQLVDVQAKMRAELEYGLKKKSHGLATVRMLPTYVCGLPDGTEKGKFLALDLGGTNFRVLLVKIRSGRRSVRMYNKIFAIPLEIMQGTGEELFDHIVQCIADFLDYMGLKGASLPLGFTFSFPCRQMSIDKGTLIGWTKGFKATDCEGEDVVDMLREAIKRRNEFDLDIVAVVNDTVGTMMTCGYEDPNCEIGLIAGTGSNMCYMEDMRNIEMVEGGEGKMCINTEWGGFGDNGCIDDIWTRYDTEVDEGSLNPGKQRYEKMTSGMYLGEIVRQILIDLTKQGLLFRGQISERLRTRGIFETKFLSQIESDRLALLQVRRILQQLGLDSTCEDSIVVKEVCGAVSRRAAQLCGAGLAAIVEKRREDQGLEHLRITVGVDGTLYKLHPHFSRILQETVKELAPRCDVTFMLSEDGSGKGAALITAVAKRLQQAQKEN
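Test system: HK5 enzyme. Quantity: 5 µg/mL HK5 final. Reagent: glucose and ATP substrates. Schedule: 90 min reaction incubation at room temperature, dark. Technique: resazurin-to-resorufin fluorescence via G6PDH and diaphorase coupling, 525/613 nm. Control set: DMSO wells with and without enzyme mix.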
PfGluPho inh: PfG6PD enzyme inhibitors, primary screen, biochemical, fluorescence intensity, uHTS | glucose-6-phosphate dehydrogenase-6-phosphogluconolactonase (Plasmodium falciparum 3D7) | 0.78% of 350,000 active | inhibition, % at 20 µM | PfGluPho enzyme, NADPH resazurin-diaphorase fluorescence;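 active means inhibition reaching at least a set limit at 20 µM in the primary screen, cut at about 59% in these data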;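 further: 0% = DMSO wells with substrate and 100% = DMSO wells lacking glucose-6-phosphate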
Tb hexokinase: Trypanosoma brucei hexokinase 1 inhibitors, primary screen, biochemical, G6PDH-coupled NADH absorbance, MLSCN library; hexokinase 1 [Trypanosoma brucei]; recombinant TbHK1, G6PDH-coupled NADH A340; inhibition, % at 10 µM; 0.11% of 220,000 active; AID 1430, 2008;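 active means inhibition of 50% or more in the single-dose primary screen; inactive means inhibition below 50%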
G6PDH counter-2: Leuconostoc G6PDH inhibition, confirmation, counter-screen for TbHK1 inhibitor project, biochemical, DPI cherry-picked compounds, single concentration | inhibition, % at 10 µM | shares compounds with Tb hexokinase | purified G6PDH, NADH absorbance, 1 h | 7% of 210 active;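 active means at least 50% inhibition in the glucose-6-phosphate dehydrogenase coupled counterscreen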
TbHK1 confirm: TbHK1 inhibitor retest, confirmation, biochemical, DPI cherry-picked primary actives; shares compounds with Tb hexokinase; recombinant TbHK1, G6PDH-coupled NADH A340 absorbance; inhibition, % at 10 µM; 10% of 210 active;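 active means inhibition of at least 50% in both of the two screening runs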;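 further: 0% and 100% set by the maximum and minimum signal control wells on each plate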
The depositor's hits bear a star; x = no result shown; ! = not active in a repeat. Most compounds without a hit are left out; they make up all but 1.3% or so of the library.

SMILES	G6PDH counter-1	Diaph inh CS	HKDC1 inh	PfGluPho inh	Tb hexokinase	G6PDH counter-2	TbHK1 confirm
O=C(/C=C/c1cc[n+](CC(=O)c2ccc3cccc4c3c2CC4)cc1)c1ccc2cccc3c2c1CC3	x	x	19	73*	75*	100*	45
O=C(O)COn1c(-c2ccccc2)nc2ccc([N+](=O)[O-])cc21	14	50*	7	57	-24	x	x
CCC(=O)N1CCN(c2ccc(Cl)cc2NC(=S)NC(=O)c2ccco2)CC1	x	x	-2	11	x	x	x
O=C1NC(=O)/C(=C/c2cccc(O)c2)N1	x	x	2	-6	-43	x	x
Cc1ccc(=O)n(C(C(=O)NCc2ccco2)C(=O)c2ccc(F)cc2)c1 (centres undefined)	6	13	-2	2	-1	x	x
CNc1ccc(Br)cc(C(=O)/C=C/c2ccc3c(c2)OCO3)c1=O	39	57*	28	38	-19	x	x
CCC1Oc2ccccc2N(CC(=O)Nc2ccccc2OC)C1=O (centres undefined)	10	13	-6	22	51*	2	0
CCCn1c(SCC(=O)Nc2ccccc2CC)nnc1C(C)C	-10	14	1	-18	65*	3	2
Cn1c(SCC(=O)Nc2ccc3nc(SCC(=O)NC4CC4)sc3c2)nnc1-c1ccccc1	-48	8	-12	-7	-5	x	x
Cc1nn(Cc2ccc(C(=O)NC(C)(C)C)o2)c(C)c1Br	1	8	3	1	50*	-36	32
CC(=O)Nc1nc(=S)ss1	15	9	1	51	-14	x	x
COc1ccc(C(=O)Nc2cccc([N+](=O)[O-])c2)cc1Br	x	x	-5	10	2	x	x
COc1ccc(-c2csc(NC(=S)NC(=O)c3ccco3)n2)cc1	-1	10	-11	9	-10	x	x
COc1ccc(CCN(C)C(=O)c2ccc(OCC(=O)N3CCOCC3)c(OC)c2)cc1OC	x	x	-3	6	x	x	x
COc1ccc(CNC(=O)Cc2cccs2)cc1OC	x	x	-3	-3	x	x	x
CC(=O)/C=C(/C)NC(Cc1c[nH]c2ccccc12)C(=O)O (centres undefined)	3	12	1	-6	51*!	-17	-3
COc1ccc(Cl)cc1NC(=O)CN(C)C(=O)c1ccc2c(c1)OCCO2	x	x	-5	3	x	x	x
Cc1ccc(S(=O)(=O)NCC(=O)N2CCCCC2)cc1	2	6	3	-12	-8	x	x
COc1cc(C(C)=O)ccc1OCC(=O)N1CCc2ccccc2C1	x	x	-8	-4	x	x	x
COC(=O)C1=C(NC(=O)c2ccc(C)c(C)c2)CCS1	4	22	13	3	57*	1	-1
COC(=O)c1c(C)[nH]c(C(=O)CSc2ccc(Cl)cc2)c1C	-3	11	4	-4	50*	-6	-11
COc1ccc(C)cc1Nc1n[n+](-c2ccccc2)c(-c2cc(OC)c(OC)cc2Br)s1	x	x	5	11	x	x	x
OCc1nc2ccccc2n1Cc1ccc(Cl)cc1	x	x	2	-20	x	x	x
CCOCC(=O)Nc1ccc(S(=O)(=O)Nc2nccs2)cc1	x	x	-2	-2	x	x	x
CN(C)c1ccc(C(=S)N2CCOCC2)cc1	18	20	-5	-9	69*	-20	-30
SMILES	G6PDH counter-1	Diaph inh CS	HKDC1 inh	PfGluPho inh	Tb hexokinase	G6PDH counter-2	TbHK1 confirm
C=CCN(C(=O)COc1ccccc1)c1nnc(-c2ccncc2)s1	-3	16	-9	1	-11	x	x
COc1ccccc1N(C)S(=O)(=O)c1ccc(Cl)c(C(=O)NNC(=O)c2ccccc2O)c1	x	x	-16	-23	x	x	x
CC1(C)OC(=O)C(=CNc2ncccn2)C(=O)O1	3	20	-5	1	52*	-27	-25
Cc1oc(-c2ccccc2F)nc1CSCC(=O)NCc1ccc2c(c1)OCO2	-1	11	-11	-5	61*	-21	0
Cc1cccc(/C=C2/Sc3ccc(C(=O)NCCN4CCCC4)cc3NC2=O)c1	x	x	3	57	x	x	x
O=C(COC(=O)CCSc1ccc(Cl)cc1)NCCc1ccccc1	-6	55*	-1	1	-3	x	x
CCOC(=O)N1CCN(C(=O)C2CCN(S(=O)(=O)N3CCCC3)CC2)CC1	14	10	-11	-10	58*	-6	5
CCCC(=O)NC(c1cccs1)c1cc([N+](=O)[O-])c2cccnc2c1O (centres undefined)	42	43	-9	7	5	x	x
O=c1c2c3nc4ccccc4nc3n(-c3ccc4c(c3)OCCO4)c2ncn1C1CCCC1	5	26	48*	5	x	x	x
CCOC(=O)N1CCN(c2ccc(S(=O)(=O)N(Cc3ccccc3)Cc3ccccc3)cn2)CC1	-41	20	-5	31	58*	-46	7
S=C(NNc1ccnc2cc(Cl)ccc12)Nc1ccc(Cl)cc1Cl	x	x	-23	23	61*	109*	60*
Cc1nc2c(C(=O)NCCc3ccccc3Cl)c[nH]n2c(=O)c1Cl	0	65*	16	-9	5	x	x
Cc1ccc(C(=O)N/C(=C\c2ccccc2F)c2nc(=S)[nH][nH]2)cc1	4	51*	-14	1	-16	x	x
Cc1cccc(C)c1NC(=O)CSc1nnc(-c2ccoc2C)n1C	4	16	-3	-19	67*	3	-2
